# An excerpt weighted towards active compounds, which were near 1.5% of everything screened.
# TPT1 inhibitor: Candida albicans TPT1 enzyme inhibitors, primary screen, biochemical, fluorescence polarization; recombinant caTPT1, FP RNA substrate dephosphorylation; tRNA 2'-phosphotransferase TPT1 (Candida albicans SC5314); actives 0.81% (n = 300,000); inhibition, % at 5 µM;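 active = inhibition above the mean of all tested compounds plus 3 SD, set per screening campaign, cut at about 24% in these data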;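 also: plate controls were DMSO alone for no effect and ferristatin control at 100 nM for full effect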
# HNF4A DNA FP: change in binding of human HNF4A to DNA, primary screen, biochemical, fluorescence polarization, FITC-DNA; Hepatocyte nuclear factor 4-alpha (Homo sapiens), P41235; 1 h; activity change, % at 10 µM; actives 0.3% (n = 360,000); in the data active = activity change above about 30%, passing the limit was not always enough
# Target sequence (P41235 whole entry, looked up): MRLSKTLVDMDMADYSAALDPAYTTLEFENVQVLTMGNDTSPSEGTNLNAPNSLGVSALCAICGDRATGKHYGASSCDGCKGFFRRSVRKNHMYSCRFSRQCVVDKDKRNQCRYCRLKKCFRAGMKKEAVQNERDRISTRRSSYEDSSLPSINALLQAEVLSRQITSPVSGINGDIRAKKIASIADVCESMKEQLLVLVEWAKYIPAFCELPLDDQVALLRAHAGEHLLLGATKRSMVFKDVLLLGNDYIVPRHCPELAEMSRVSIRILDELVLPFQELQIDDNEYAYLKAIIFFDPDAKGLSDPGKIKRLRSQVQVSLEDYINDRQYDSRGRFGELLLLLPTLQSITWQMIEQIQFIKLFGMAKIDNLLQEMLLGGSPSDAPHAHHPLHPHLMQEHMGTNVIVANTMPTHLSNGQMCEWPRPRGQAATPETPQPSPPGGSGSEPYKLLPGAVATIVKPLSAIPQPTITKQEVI
# CSN inh: inhibitors of CSN-mediated cullin deneddylation, primary screen, biochemical, fluorescence polarization, uHTS | Purified CSN, SCF-Nedd8-OG deneddylation | COP9 signalosome complex subunit 5 (Homo sapiens), Q92905 | actives 0.38% (n = 360,000) | inhibition, % at 12.5 µM;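 active = pattern-corrected inhibition above about 35%, with an unprinted fluorescence ratio check between 0.5 and 1.5, limit read from the data, passing the limit was not always enough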;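 also: 0% = enzyme with substrate and 100% = substrate without enzyme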
#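 Assay system: HEK293T-derived human Csn5 enzyme; quantity: 0.24 nM enzyme; medium: Tris/NaCl/DTT buffer, pH 7.5; also added: substrate SCFSkp2-Nedd8OG, 10 nM; doses: 12.5 µM compound; schedule: 90 min reaction at room temperature; signal: FP; read-out: % inhibition of substrate cleavage by Csn5; benchmarks: substrate-only high control, full reaction low control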
# Rpn11 block: Rpn11 (PSMD14) deubiquitinase inhibitors, primary screen, biochemical, fluorescence polarization, uHTS; human 26S proteasome, Ub4-pepOG fluorescence polarization; 20S core pre-blocked with epoxomicin; 26S proteasome non-ATPase regulatory subunit 14 (Homo sapiens), O00487; actives 0.59% (n = 360,000); inhibition, % at 20 µM; AID 588493, 2011;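 active = inhibition at 20 µM, scaled to each plate's controls, above about 33%, limit read from the data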
# Numbers without * were called inactive; x = no result given.
SMILES,TPT1 inhibitor,HNF4A DNA FP,CSN inh,Rpn11 block
CN1CCN(C(=O)c2ccc(OCCOc3ccccc3)cc2)CC1,-1,1,-4,-2
Cc1nnc(-c2cccc(Br)c2)c2cn(-c3ccc(Br)cc3)nc12,17,63*,91,38
CN(Cc1ccco1)c1ncnc2ccc(-c3ccc4c(ccn4C)c3)cc12,x,-1,-5,0
COc1cc(-c2nc(-c3ccccc3)c(-c3ccc(F)cc3)[nH]2)cc2c1OCO2,3,-1,-6,2
Cc1nc2c(ccc3nc(NC(=O)c4ccc5c(c4)OCCO5)sc32)s1,-3,21,45*,15
COc1ccc2cc(C(=O)Nc3ccc(F)cc3)sc(=O)c2c1OC,-5,-1,41*,8
COc1ccc(CN2CCN(Cc3c[nH]c4ccccc34)CC2)cc1OC,x,2,0,0
Cc1[nH]c2ccccc2c1C(=O)CSc1nc2cc(S(=O)(=O)N3CCCCC3)ccc2o1,6,4,100*,8
COc1ccc(N/N=C(/C)c2cnnc(-c3ccccc3)n2)cc1,3,46*,26,x
CCc1ccc2c(c1)C1(SC(NC(C)=O)=NN1C(C)=O)C(=O)N2CC (centres undefined),1,0,56*,-3
COc1cc(C(O)c2nc(-c3ccc(F)cc3OC)cs2)ccc1F (centres undefined),x,1,-1,0
CC(=O)OCC1OC(n2c3c(cc(C#N)c2=S)CCCC3)C(OC(C)=O)C(OC(C)=O)C1OC(C)=O (centres undefined),x,3,1,7
O=C(COC(=O)Cc1ccc(S(=O)(=O)N2CCOCC2)s1)Nc1ccc(OC(F)F)cc1,x,4,9,17
COc1ccccc1C1CC(c2cccc(NS(C)(=O)=O)c2)=NN1S(=O)(=O)c1ccccc1 (centres undefined),1,81*,22,35
CN(C)c1ccc(/C=C/C(=O)c2ccc(O)cc2)cc1,x,159,38,x
O=C(CCCSc1ccccc1)Nc1nc(-c2ccco2)c(-c2ccco2)s1,4,8,43*,25
CC1(C(=O)Nc2ccc3[nH]ncc3c2)CCN1C(=O)CCc1ccccc1 (centres undefined),x,1,4,7
CCOc1ccc(CCNC(=O)COC(=O)CCC(=O)c2cccs2)cc1OCC,x,-1,38*,4
Cc1cccc(CS(=O)(=O)c2nnc([C@H](Cc3ccccc3)NC(=O)OC(C)(C)C)o2)c1,67*,5,0,10
Cc1ccccc1OCCC(=O)NNC(=O)COc1cccc(F)c1,x,-5,2,-1
C/C(=N\NC(=O)c1ccncc1)c1cc2ccccc2oc1=O,5,2,2,-2
CCN=C1S/C(=C\c2cn(CC)c3ccccc23)C(=O)N1CC,3,-1,2,2
CCOC(=O)C(=CNc1ccc2c(c1)c1ccccc1n2CC)C(=O)OCC,-1,36*,1,8
O=C(Nc1ccc(C(F)(F)F)cc1)c1ccc(NC(=O)C2CCCO2)cc1 (centres undefined),2,23,13,94*
CC(C)c1nc2sc3c(SCC(=O)NCc4ccco4)ncnc3c2c2c1CCC2,8,-23,46*,0
SMILES,TPT1 inhibitor,HNF4A DNA FP,CSN inh,Rpn11 block
O=C(COC(=O)/C=C/c1ccc([N+](=O)[O-])cc1)Nc1ccc(F)cc1,x,-1,42*,3
COc1ccc([C@H]2N[C@]3(CCCN(Cc4ccc(C(F)(F)F)cc4)C3=O)[C@H]3C(=O)N(Cc4ccccc4)C(=O)[C@@H]23)cc1,x,-7,4,-10
CN1CCN(c2ccc(CNC(=O)c3ccc4c(c3)OCCO4)cc2)CC1,-6,0,36*,-2
O=C(c1cccc(Cl)c1)N1CCC(=O)N([C@H](COCc2cccc(Cl)c2)Cc2ccccc2)CC1,x,6,1,x
O=c1c2ccc(F)cc2sn1-c1ccccc1,x,29*,-3,-12
COc1ccc(/C=C/C(=O)OCC(=O)Nc2ccc(N3CCOCC3)cc2)cc1,4,1,-1,3
O=C(Nc1ccc(Cl)cc1F)C1CCCN(C2=NS(=O)(=O)c3ccccc32)C1 (centres undefined),x,2,1,3
COc1ccc(N=C2S/C(=C\c3cccs3)C(=O)N2CC(C)C)cc1,0,0,-3,-4
